What was measured:
CCRF-CEM = test: NCI in vitro five dose anticancer assay; type: cell-based, human; details: 48 h
MOLT-4 = test: NCI in vitro five dose anticancer assay; type: cell-based, human
A549/ATCC = test: NCI in vitro five dose anticancer assay; type: cell-based, human
NCI-H226 = test: NCI in vitro five dose anticancer assay; type: cell-based, human
NCI-H322M = test: NCI in vitro five dose anticancer assay; type: cell-based, human; details: 48 h
KM12 = test: NCI in vitro five dose anticancer assay; type: cell-based, human
SF-295 = test: NCI in vitro five dose anticancer assay; type: cell-based, human
MALME-3M = test: NCI in vitro five dose anticancer assay; type: cell-based, human; details: 48 h
MDA-MB-435 = test: NCI in vitro five dose anticancer assay; type: cell-based, human
SK-MEL-5 = test: NCI in vitro five dose anticancer assay; type: cell-based, human
UACC-257 = test: NCI in vitro five dose anticancer assay; type: cell-based, human
UACC-62 = test: NCI in vitro five dose anticancer assay; type: cell-based, human
OVCAR-3 = test: NCI in vitro five dose anticancer assay; type: cell-based, human
OVCAR-8 = test: NCI in vitro five dose anticancer assay; type: cell-based, human
NCI/ADR-RES = test: NCI in vitro five dose anticancer assay; type: cell-based, human; details: 48 h
786–0 = test: NCI in vitro five dose anticancer assay; type: cell-based, human
ACHN = test: NCI in vitro five dose anticancer assay; type: cell-based, human; details: 48 h
SN12C = test: NCI in vitro five dose anticancer assay; type: cell-based, human; details: 48 h
UO-31 = test: NCI in vitro five dose anticancer assay; type: cell-based, human
MDA-MB231/ATCC = test: NCI in vitro five dose anticancer assay; type: cell-based, human
HS 578T = test: NCI in vitro five dose anticancer assay; type: cell-based, human; details: 48 h
MDA-MB-468 = test: NCI in vitro five dose anticancer assay; type: cell-based, human
[1] = system: full NCI panel of 60 cell lines; test: NCI in vitro one dose anticancer assay; type: cell-based, human; details: 48 h
Method in brief: (§1)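 NCI protocol. Test compound added once at 10−5 M to ~60 human tumour lines from nine subpanels. Incubated 48 h at 37 °C, 5% CO2, 95% air, 100% relative humidity. Endpoint by sulforhodamine B protein staining with spectrophotometric absorbance. Growth of treated cells reported as percent of untreated cells.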

K-562 cell line = test: NCI in vitro one dose anticancer assay; type: cell-based; details: Homo sapiens, K562, 48 h, read-out: % growth inhibition
Method in brief: as §1

RPMI-8226 cell line = test: NCI in vitro one dose anticancer assay; type: cell-based; details: Homo sapiens, RPMI-8226, 48 h, read-out: % growth inhibition
Method in brief: as §1

[2] = system: full panel of 58 human tumor cell lines; test: NCI in vitro five dose anticancer assay, whole panel; type: cell-based; details: read-out: GI50 (range over panel)
K-562 = test: MTT anti-proliferative assay; type: cell-based, human; details: Homo sapiens, K562, 24 h, read-out: IC50 ± SD, K-562
KG-1a = test: MTT anti-proliferative assay; type: cell-based, human; details: Homo sapiens, KG-1a, 24 h, read-out: IC50 ± SD, KG-1a
[3] = system: EGFR, p-EGFR, Src and p-Src in K562 cells; test: Western blot analysis in K562 cells; type: cell-based, human; details: K562 cells, 0.2, 0.8, 1.6 μM, 24 h
Method in brief: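 K562 cells incubated 24 h with test compound at 0.2, 0.8 or 1.6 μM, or DMSO. 50 μg protein resolved on 8 or 10% SDS-PAGE and transferred to PVDF. Blocked 1 h in PBS with 3% non-fat milk, 1% BSA, 0.5% Tween-20. Primary antibody overnight, then HRP-IgG 1 h at room temperature. ECL detection on X-ray film.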

STAT3 = STAT3 activation assay; type: cell-based, human; details: K-562 cells, 10 μM, 24 h, nuclear extracts
Method in brief: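 K562 cells seeded overnight in 10 cm plates, then given vehicle, test compound (10 μM) or WP1066 (positive control) for 24 h. Nuclear fractions extracted by kit. STAT3 activation measured in nuclear extracts by TransAM STAT3 ELISA per manufacturer. Mean ± SD of three independent experiments, each in triplicate.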

## COc1ccc(C=CC(=O)c2ccc(NC(=O)CSc3nnc(-c4cc(OC)c(OC)c(OC)c4)o3)cc2)cc1 [Compound 8v, N-(4-(3-(4-Methoxyphenyl)acryloyl)phenyl)-2-((5-(3,4,5-trimethoxy-phenyl)-1,3,4-oxadiazol-2-yl)thio)acetamide]
CCRF-CEM; Homo sapiens
  GI50: 1.84 µM
CCRF-CEM; Leukemia, five dose, SRB
  TGI: 4.56 µM
MOLT-4; Homo sapiens, MOLT-4, 48 h
  GI50: 2.05 µM
MOLT-4; MOLT-4, Leukemia, five dose, 48 h, SRB
  TGI: 5.27 µM
A549/ATCC; A549/ATCC, Non-Small Cell Lung Cancer, five dose, 48 h, SRB
  TGI: 3.53 µM
A549/ATCC; Homo sapiens, A549, 48 h
  GI50: 1.84 µM
NCI-H226; Homo sapiens, NCI-H226, 48 h
  GI50: 2.67 µM
NCI-H226; NCI-H226, Non-Small Cell Lung Cancer, five dose, 48 h, SRB
  TGI: 5.69 µM
NCI-H322M; Homo sapiens
  GI50: 1.59 µM
NCI-H322M; Non-Small Cell Lung Cancer, five dose, SRB
  TGI: 2.98 µM
KM12; Homo sapiens, KM12, 48 h
  GI50: 1.77 µM
KM12; KM12, Colon Cancer, five dose, 48 h, SRB
  TGI: 3.40 µM
SF-295; Homo sapiens, SF-295, 48 h
  GI50: 1.77 µM
SF-295; SF-295, CNS cancer, five dose, 48 h, SRB
  TGI: 3.35 µM
MALME-3M; Homo sapiens, Malme-3M
  GI50: 1.68 µM
MALME-3M; MALME-3M, Melanoma, five dose, SRB
  TGI: 3.45 µM
MDA-MB-435; Homo sapiens, MDA-MB-435, 48 h
  GI50: 1.7 µM
MDA-MB-435; MDA-MB-435, Melanoma, five dose, 48 h, SRB
  TGI: 3.40 µM
SK-MEL-5; Homo sapiens, SK-MEL-5, 48 h
  GI50: 2.14 µM
SK-MEL-5; SK-MEL-5, Melanoma, five dose, 48 h, SRB
  TGI: 5.24 µM
UACC-257; Homo sapiens, UACC-257, 48 h
  GI50: 2.16 µM
UACC-257; UACC-257, Melanoma, five dose, 48 h, SRB
  TGI: 4.69 µM
UACC-62; Homo sapiens, UACC-62, 48 h
  GI50: 1.73 µM
UACC-62; UACC-62, Melanoma, five dose, 48 h, SRB
  TGI: 3.43 µM
OVCAR-3; Homo sapiens, OVCAR-3, 48 h
  GI50: 1.78 µM
OVCAR-3; OVCAR-3, Ovarian Cancer, five dose, 48 h, SRB
  TGI: 3.38 µM
OVCAR-8; Homo sapiens, OVCAR-8, 48 h
  GI50: 2.32 µM
OVCAR-8; OVCAR-8, Ovarian Cancer, five dose, 48 h, SRB
  TGI: 5.73 µM
NCI/ADR-RES; Homo sapiens
  GI50: 2.42 µM
NCI/ADR-RES; Ovarian Cancer, five dose, SRB
  TGI: 7.03 µM
786–0; 786–0, Renal Cancer, five dose, 48 h, SRB
  TGI: 3.36 µM
786–0; Homo sapiens, 786-0, 48 h
  GI50: 1.7 µM
ACHN; Homo sapiens
  GI50: 1.72 µM
ACHN; Renal Cancer, five dose, SRB
  TGI: 3.22 µM
SN12C; Homo sapiens
  GI50: 1.83 µM
SN12C; Renal Cancer, five dose, SRB
  TGI: 3.57 µM
UO-31; Homo sapiens, UO-31, 48 h
  GI50: 1.46 µM
UO-31; UO-31, Renal Cancer, five dose, 48 h, SRB
  TGI: 2.97 µM
MDA-MB231/ATCC; Homo sapiens, MDA-MB-231, 48 h
  GI50: 1.82 µM
MDA-MB231/ATCC; MDA-MB231/ATCC, Breast cancer, five dose, 48 h, SRB
  TGI: 3.50 µM
HS 578T; HS 578T, Breast cancer, five dose, SRB
  TGI: 7.76 µM
HS 578T; Homo sapiens, Hs-578T
  GI50: 2.65 µM
MDA-MB-468; Homo sapiens, MDA-MB-468, 48 h
  GI50: 2.1 µM
MDA-MB-468; MDA-MB-468, Breast cancer, five dose, 48 h, SRB
  TGI: 5.02 µM
[1]; 10 μM, SRB
  number of cell lines with complete cell death: 45
[1]; Homo sapiens, 60 cell, read-out: Mean growth inhibition %
  inhibition at 10 µM: 132%
K-562 cell line
  inhibition at 10 µM: 35.8 to 152%
RPMI-8226 cell line
  inhibition at 10 µM: 31.3 to 144%
[2]
  GI50: 0.32 to 11 µM
K-562
  IC50: 1.95 ± 0.18 µM
KG-1a
  IC50: 3.45 ± 0.25 µM
[3]
  protein expression levels of p-EGFR, EGFR, p-Src and Src: downregulated
STAT3
  inhibition of STAT3 activation: most effective

— paper PMC6923798 (Bioorganic chemistry, 2018)
